In data set [1] the test system is Human immunodeficiency virus 1. The data set is described as follows: Antiviral activity against HIV1 3B infected in human MT4 cells after 5 days by MTT assay. The settings on record: Human immunodeficiency virus 1, 3B, MT4, 120 h. The class given is functional, organism-based. The method in brief:
(§1)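 MT-4 cells (6 × 10^5 cells/mL) infected with HIV-1 IIIB or HIV-2 ROD at 100–300 CCID50. Serial fivefold compound dilutions were tested in triplicate wells. Viability was read by MTT reduction at 540 and 690 nm on day 5, using the median OD of three wells. EC50 is the concentration giving 50% protection from viral cytopathic effect.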
Background: Formazan colour is commonly taken as a measure of viable cells.

The nature of data set [2]: Cytotoxicity against human MT4 cells after 5 days by MTT assay. In kind it is cell-based. The procedure, abridged: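 Mock-infected MT-4 cells (6 × 10^5 cells/mL) received serial fivefold compound dilutions in triplicate wells, run in parallel with the infected series. After 5 days, viability was measured by MTT formazan absorbance at 540 and 690 nm, using the median OD of three wells. CC50 is the concentration reducing OD540 of the mock-infected control by 50%.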

The test system of data set [3] is Human immunodeficiency virus 2. The data set is described as follows: Antiviral activity against HIV2 ROD infected in human MT4 cells after 5 days by MTT assay. The class given is functional, organism-based. The settings on record: Human immunodeficiency virus 2, ISOLATE ROD, MT4, 120 h. The method in brief: as §1
The nature of data set [4]: Selectivity index, ratio of CC50 for human MT4 cells to EC50 for HIV2 ROD. The class given is toxicity, cell-based. The settings on record: read-out: Ratio CC50/EC50. The method in brief:
(§2)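 Ratio CC50/EC50. CC50 comes from mock-infected MT-4 cells and EC50 from HIV-1 IIIB- or HIV-2 ROD-infected MT-4 cells, both from the same 5-day MTT plates.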

A short description of data set [5]: Selectivity index, ratio of CC50 for human MT4 cells to EC50 for HIV1 3B. The class given is toxicity, cell-based. The settings on record: read-out: Ratio CC50/EC50. The method in brief: as §2

What is called EC50 is the midpoint of the concentration-response curve. Low values mean a more potent agent, high ones a less potent agent. For orientation: CC50 means the concentration that lowers cell viability or growth by half. Higher therefore signals better tolerance by the cells. For the compound `Cc1ccc2sc(NC(=O)CSc3snnc3-c3ccc(Br)cc3Br)nc2c1`, the concentration for a half-maximal effect (EC50) in data set [1] and in data set [3] was above 23.6 µM throughout. Besides, the 50% cytotoxic concentration (CC50) at 120 h in data set [2] worked out at 23.6 µM. In addition, the selectivity ratio in data set [4] and in data set [5] was below 1 throughout.
In the case of `Cc1cccc(C)c1NC(=O)CSc1snnc1-c1ccc(Br)cc1Br`, the concentration giving a half-maximal response (EC50) in data set [1] and in data set [3] was above 199 µM each time. The cytotoxic concentration (CC50) at 120 h in data set [2] is at least 199 µM. For the same compound, the selectivity ratio in data set [4] and in data set [5] was below 1 each time.
Turning to `O=C(CSc1snnc1-c1ccc(Br)cc1Br)Nc1ccccc1[N+](=O)[O-]`, the EC50 in data set [1] is 0.04 µM; in data set [3], above 236 µM. The compound further had a CC50 at 120 h in data set [2] above 236 µM. For the same compound, the selectivity ratio was at least 1 in data set [4] and above 5840 in data set [5].
Take `Cc1ccccc1NC(=O)CSc1snnc1-c1ccc(Br)cc1Br`: the concentration giving a half-maximal response (EC50) was 0.52 µM in data set [1] and above 202 µM in data set [3]. For the same compound, the midpoint of cytotoxicity in data set [2], the CC50 at 120 h, lay at 202 µM. In addition, the selectivity ratio was below 1 in data set [4] and 381 in data set [5].
In the case of `O=C(CSc1snnc1-c1ccc(Br)cc1Br)Nc1ccccc1F`, the EC50 in data set [1] is 0.14 µM; in data set [3], above 27.8 µM. The CC50 at 120 h in data set [2] was at least 27.8 µM. The selectivity ratio was below 1 in data set [4] and above 195 in data set [5].
For `Cc1ccc(NC(=O)CSc2snnc2-c2ccc(Br)cc2Br)cc1`, the EC50 in data set [1] is 1.52 µM; in data set [3], above 24 µM. In data set [2], the half-maximal cytotoxic concentration (CC50) at 120 h worked out at 24 µM. For the same compound, the selectivity ratio in data set [4] was below 1; in data set [5], 16.
The like results for `O=C(CSc1snnc1-c1ccc(Br)cc1Br)Nc1ccccn1` were, in that order, 1.17 µM, above 42.4 µM, 42.4 µM, below 1 and 36.
As for `COC(=O)c1ccsc1NC(=O)CSc1snnc1-c1ccc(Br)cc1Br`, the EC50 in data set [1] is 4.01 µM; in data set [3], above 228 µM. Further, the CC50 at 120 h in data set [2] was above 228 µM. The selectivity ratio in data set [4] was at least 1; in data set [5], above 57.
Regarding `O=C(CSc1snnc1-c1ccc(Br)cc1Br)Nc1cccnc1Cl`, the results for the half-maximal effective concentration (EC50) in data set [1] and in data set [3] were 0.0364 µM and above 240 µM, respectively. Moreover, the CC50 at 120 h in data set [2] is above 240 µM. The selectivity ratio in data set [4] was at least 1; in data set [5], above 6460.
As to `O=C(CSc1snnc1-c1ccc(Br)cc1Br)Nc1nccs1`, the figures for the EC50 in data set [1] and in data set [3] were 4.53 µM and above 87.8 µM, respectively. In data set [2], half-maximal cytotoxicity (CC50 at 120 h) was put at 87.8 µM. Besides, the selectivity ratio is below 1 in data set [4] and 19 in data set [5].
`Cc1ccc(NC(=O)CSc2snnc2-c2ccc(Br)cc2Br)c([N+](=O)[O-])c1`: the EC50 in data set [1] was 0.079 µM; in data set [3], above 230 µM. The compound also yielded a CC50 at 120 h in data set [2] above 230 µM. Moreover, the selectivity ratio in data set [4] is at least 1; in data set [5], above 2930.
`Cc1ccc(NC(=O)CSc2snnc2-c2ccc(Br)cc2Br)c(Br)c1`: the values for the EC50 in data set [1] and in data set [3] were 0.22 µM and above 216 µM, respectively. The same compound had a 50% cytotoxic concentration (CC50) at 120 h in data set [2] above 216 µM. For the same compound, the selectivity ratio in data set [4] was at least 1; in data set [5] it was above 958.
Take `O=C(CSc1snnc1-c1ccc(Br)cc1Br)Nc1ccccc1`: the EC50 is 0.54 µM in data set [1] and above 24.8 µM in data set [3]. The compound further showed a 50% cytotoxic concentration (CC50) at 120 h in data set [2] of 24.8 µM. The selectivity ratio in data set [4] is below 1; in data set [5], 47.
The like results for `O=C(CSc1snnc1-c1ccc(Br)cc1Br)Nc1ccccc1Cl` were, in that order, 0.083 µM, at least 221 µM, above 241 µM, above 1 and above 2900.
For the compound `Cc1cccc(NC(=O)CSc2snnc2-c2ccc(Br)cc2Br)c1C`, the figures for the 50% effective concentration (EC50) in data set [1] and in data set [3] were 1.44 µM and above 241 µM, respectively. In data set [2], the cytotoxic concentration (CC50) at 120 h was determined as 241 µM. The values for the selectivity ratio in data set [4] and in data set [5] were below 1 and 166, respectively.
The like results for `O=C(CSc1snnc1-c1ccc(Br)cc1Br)Nc1ccccc1Br` were, in that order, 0.12 µM, 172 µM, above 222 µM, above 1 and above 1790.
As for `O=C(CSc1snnc1-c1ccc(Br)cc1Br)Nc1ccc(Cl)cc1`, the EC50 is 2.19 µM in data set [1] and above 23.3 µM in data set [3]. Further, the CC50 at 120 h in data set [2] amounted to 23.3 µM. Besides, the selectivity ratio was below 1 in data set [4] and 11 in data set [5].
On to `CC(=O)c1ccc(NC(=O)CSc2snnc2-c2ccc(Br)cc2Br)c(Br)c1`, for which the concentration giving a half-maximal response (EC50) in data set [1] is 0.058 µM; in data set [3] it was above 206 µM. This compound also displayed a CC50 at 120 h in data set [2] above 206 µM. In addition, the selectivity ratio in data set [4] is at least 1; in data set [5], above 3550.

Values taken from ChEMBL document CHEMBL1155288, “Novel 1,2,3-thiadiazole derivatives as HIV-1 NNRTIs with improved potency: Synthesis and preliminary SAR studies” (Bioorg Med Chem, 2009).
